High-throughput results from PubChem.
Most compounds without a hit are left out; they make up all but 1.9% or so of the library.
DNA FID counter-1 = fluorescent intercalator displacement, NS3 helicase counter-screen | DNA fluorescent intercalator displacement, fluorescence | inhibition, % at 7.9 µM | hit rate 0.17% among 290,000 | AID 1845;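 further: higher means more ethidium bromide displaced from hairpin DNA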
HCV NS3 hel inh = HCV NS3 helicase inhibition | NS3 helicase DNA unwinding, Cy5 molecular beacon fluorescence | inhibition, % at 10.9 µM | hit rate 0.56% among 290,000;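 active means inhibition above the mean of all tested compounds plus 3 SD, set per campaign, cut at about 35% in these data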
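Measured by: Cy5 fluorescence, 0 and 60 min reads / Assay system: NS3 helicase fragment of HCV / Control set: low DMSO, high thioflavine S at 110 µM / Times: 1 h reaction at 25 °C, ATP-initiated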
GPR7 antag = human neuropeptides B/W receptor 1 antagonism | P48145 | GPR7-expressing cells, fluorescence antagonist assay | inhibition, % at 4.4 µM | hit rate 1.1% among 290,000; in the data active means inhibition above about 16%, passing the limit was not always enough;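 further: cells stimulated with the agonist NPW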
core dimer inh = HCV core protein dimerization inhibition. inhibition, % at 5 µM. TR-FRET GST/Flag-core106 dimerization, 1536-well. hit rate 0.33% among 300,000;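 active means inhibition above the mean of all tested compounds plus 3 SD, set per screening campaign, cut at about 45% in these data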
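Assay system: Tagged HCV core106 pair (GST and Flag) | Buffer or medium: KF-containing HEPES buffer, pH 7.45, DTT, CHAPS, BSA | Also added: Eu donor and XL665 acceptor anti-tag antibodies | Dosing: One concentration, 5 µM, in 0.5% DMSO | Timing: 4 h at 22.5 °C | Technique: TR-FRET 671 and 617 nm emission | Repeats: Singlicate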
pCIP destab = compounds decreasing mouse p/CIP protein stability; AID 1984; F442A p/CIP-EGFP cells, EGFP fluorescence, 16 h; hit rate 0.01% among 290,000; decrease of EGFP signal, % at 10 µM; Q05BA5;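 active means EGFP signal decrease of at least 30% at 10 µM or well 3 SD below plate mean, unless failing retest; inactive means the rest, including hits failing retest or dose response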
NS3 hel confirm = confirmation of Hepatitis C virus NS3 helicase inhibitors. shares compounds with HCV NS3 hel inh. NS3 helicase DNA unwinding, Cy5 molecular beacon fluorescence. inhibition, % at 10.9 µM. hit rate 31% among 1,600. AID 1943;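 active means inhibition above the mean of all tested compounds plus 3 SD, cutoff set per campaign, cut at about 36% in these data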
DNA FID counter-2 = displaces DNA intercalator in HCV helicase counter-screen. shares compounds with HCV NS3 hel inh. DNA fluorescent intercalator displacement, fluorescence. inhibition, % at 7.9 µM. hit rate 4% among 1,600. AID 1945;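 further: higher means more displacement of ethidium bromide from the DNA hairpin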
FID counter DR = displaces fluorescent intercalator from DNA, HCV helicase counter-screen. shares compounds with HCV NS3 hel inh. 120 tested, under 10 active. fluorescent intercalator displacement from DNA, fluorescence. IC50, µM. AID 2172; call rule not given here
A number is an active result; n = inactive; x = no result given. Unless noted, no stated cut-off is given here; in the data, active means inhibition above about 37%; inactive means the rest.

SMILES	DNA FID counter-1	HCV NS3 hel inh	GPR7 antag	core dimer inh	pCIP destab	NS3 hel confirm	DNA FID counter-2	others
Cc1ccc(S(=O)(=O)N2CCC(=O)CC2)cc1	n	n	n	n	n	x	x
CC(=O)C(C(C)=O)c1c(Cl)c(O)c(O)c2c(C(=O)c3ccccc3)coc12	n	38	n	n	n	n	n
COc1ccc(NC(=O)/C(C#N)=C\C=C\c2ccco2)cc1	n	85	n	n	n	n	n
O=C(CN1CCc2ccccc2C1)Nc1ccccc1C(F)(F)F	n	n	n	n	n	x	x
Cc1nnc(SCC2=C(C(=O)O)N3C(=O)C(NC(=O)Cn4nc(C(F)F)c(Cl)c4C)C3SC2)s1 (configuration not stated)	n	45	n	n	n	38	n
CCC(C)NC(=O)C(=O)NCC1CCCN1CC (configuration not stated)	n	n	n	n	n	x	x
Cc1ccc(N2CC(=O)Nc3c(oc4nc(-c5ccccc5)cc(C)c34)C2=O)cc1	n	n	n	n	n	x	x
CC(OC(=O)c1ccc2c(c1)OCCO2)C(=O)c1ccccc1 (configuration not stated)	x	x	x	n	x	x	x
CCc1ccc(/C=C2\Oc3c(ccc(O)c3CN3CCN(CCO)CC3)C2=O)cc1	n	51	n	n	n	n	n
O=C(O)c1cc(/C=C/C(=O)c2cc(F)ccc2O)c2c(c1)COCO2	n	49	n	n	n	52	n
CCc1ccc(C2CC(=O)N3CN(c4ccccc4)CSC3=C2C#N)cc1 (configuration not stated)	n	44	n	n	n	n	n
CN1C(=O)[C@H]2[C@@H](/C=C/c3ccccc3)N3C(=O)CN(CCO)C(=O)[C@@]3(Cc3ccccc3)[C@H]2C1=O	n	44	n	n	n	n	n
Cc1ccc(S(=O)(=O)N(C)c2ccc(OCC(=O)Nc3nc(-c4ccccc4)cs3)cc2)cc1	n	n	n	n	n	x	x
Cc1cccc(NCc2ccccc2)c1	n	n	n	n	n	x	x
COc1cccc(=O)c2c(C)n(CC(=O)c3ccccc3)c(C)c12	n	58	n	67	n	n	n
COc1ccc(NC(=O)CSc2nc3ccccc3nc2N2CCCC2)cc1	n	n	n	n	n	x	x
O=C(N/N=C/c1cc(Br)cc([N+](=O)[O-])c1O)c1ccc(NC(=O)c2ccc(F)cc2)cc1	n	37	n	n	n	n	n
Cc1ccc(C(=O)N/C(=C\c2ccco2)C(=O)NCCN2CCOCC2)cc1	n	n	n	n	n	x	x
N=c1n(CCN2CCOCC2)c2ccccc2n1CC(=O)c1ccc(Cl)c(Cl)c1	n	n	n	n	n	x	x
O=C(NC(Cc1ccccc1)C(=O)O)/C(=C\c1ccco1)NC(=O)c1ccccc1 (configuration not stated)	n	37	n	n	n	54	n
COC(=O)[C@@]12CCCCN1[C@H](c1ccc(-c3ccc(F)cc3)cc1)[C@@H]1C(=O)N(C)C(=O)[C@@H]12	x	x	x	n	x	x	x
COc1ccc(S(=O)(=O)N2CCOC2CNC(=O)C(=O)NCc2ccccn2)cc1C (configuration not stated)	n	n	n	n	n	x	x
Cc1cc(/C=C2\SC(=S)N(C)C2=O)c(C)n1-c1cccc(O)c1	n	83	n	n	n	n	n
CN1CCN(S(=O)(=O)c2cccc(C(=O)Oc3ccccc3Cl)c2)CC1	n	n	n	n	n	x	x
CCc1cc2cc3c(cc2nc1SCC(=O)Nc1c[nH]c(=O)[nH]c1=O)OCO3	n	41	n	n	n	n	n
SMILES	DNA FID counter-1	HCV NS3 hel inh	GPR7 antag	core dimer inh	pCIP destab	NS3 hel confirm	DNA FID counter-2	others
O=C(COC(=O)c1ccccn1)NCc1cccs1	x	x	x	n	x	x	x
COc1ccccc1/C=C1\SC(=S)N(NS(=O)(=O)c2ccc(C)cc2)C1=O	n	41	n	n	n	71	n
COc1ccc(OC)c(/C=C2\SC(=S)N(NS(=O)(=O)c3ccc(C)cc3)C2=O)c1	n	n	n	n	n	x	x
N#CCNC(=O)C1c2ccccc2Oc2ccccc21	n	n	n	n	n	x	x
CCCOc1ccc(/C(O)=C2/C(=O)C(=O)N(c3ccccn3)C2c2ccc(OC)cc2)cc1C (configuration not stated)	n	69	n	n	n	91	n	FID counter DR=n
Cc1cccc(CNCc2ccccc2)c1	n	38	n	n	n	n	n
O=C(CSc1nnc(-c2ccco2)n1Cc1ccccc1)c1ccc(F)cc1	n	39	n	n	n	74	n
O=C(O)C(c1ccccc1)N1C(=O)/C(=C\c2ccc(-c3ccccc3Cl)o2)SC1=S (configuration not stated)	n	59	n	n	n	83	57
CCOC(=O)c1ccc(N2C(=O)c3n[nH]c(-c4ccco4)c3C2c2ccc([N+](=O)[O-])cc2)cc1 (configuration not stated)	n	38	n	n	n	n	n
NC(=O)C1(C(N)=O)OC1c1ccc(Cl)c(Cl)c1 (configuration not stated)	n	n	n	n	n	x	x
COCCCNC(=S)N/N=C/c1ccc(OC)c(Br)c1	n	n	n	n	n	x	x
COc1ccc(C(=O)NCCCN2CCOCC2)cc1OC	n	n	n	n	n	x	x
O=C(CCC1CCN(Cc2ccc(Cl)cc2)CC1)NC1CC1	n	36	n	n	n	n	n
CC(C)c1cc(=O)n2[nH]c(SCc3ccc(Cl)cc3)nc2n1	n	45	n	n	n	n	n
COc1ccc(OCC(=O)N/N=C/C(C)=C/c2ccco2)c(Br)c1	n	45	n	n	n	n	n
O=C(Nc1n[nH]c(=S)s1)c1ccc2ccccc2c1	n	n	n	n	n	x	x
Cc1nnc(SCC2=C(C(=O)O)N3C(=O)C(NC(=O)c4cc(F)c(F)cc4Cl)C3SC2)s1 (configuration not stated)	n	36	n	n	n	n	n
CNC(=O)CCC(=O)Nc1ccc(C)cc1	n	n	n	n	n	x	x
Cc1cccc(NC(=O)CCc2ccccc2)c1C	n	n	n	n	n	x	x
COCCn1c(SCc2cc(=O)n3ccsc3n2)nnc1-c1ccncc1	n	n	n	n	n	x	x
